Measurements as given in ChEMBL document CHEMBL4823296, “NMR-Guided Design of Potent and Selective EphA4 Agonistic Ligands” (J Med Chem, 2021).
pKd: −log10 of the molar value. In brackets after ≈: the same amount, converted by molar mass. Values belong to the molecule of their own block, whether it stands above or below them. Activity calls are given as the source filed them. The calls are words filed in the database; no cut-off is given here. Non-standard residues stand in square brackets, D forms with d. Residues, ends and D or L forms follow the SMILES beside them. *: point of attachment. Phe(4-(2-MeO-Ph)) = COc1ccccc1-c1ccc(C[C@H](N)C(=O)O)cc1; Cyclohexanoyl(1S,3S-3-NH2) = N[C@H]1CCC[C@H](C(=O)*)C1; Trp(5-OH) = N[C@@H](Cc1c[nH]c2ccc(O)cc12)C(=O)O; NHPh(4-CH2-morpholino) = c1cc(N*)ccc1CN1CCOCC1; NH(4-morpholinophenyl) = c1cc(N2CCOCC2)ccc1N*; Bip = N[C@@H](Cc1ccc(-c2ccccc2)cc1)C(=O)O; hArg = N=C(N)NCCCC[C@H](N)C(=O)O

What was measured:
[1] = system: Neuron; assay: Cytoprotective activity against patient derived induced astrocyte-mediated B6-Cg-Tg(Hlxb9-GFP)1Tmj/J (Hb9-GFP) mouse motor neuron death at 100 uM measured after 3 days by imaging method; type: functional, tissue-based; details: time 3.0 day
Summary of the method: (§1)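 Patient fibroblast-derived NPCs differentiated 5 days into induced astrocytes (DMEM, 10% FBS, 0.2% N2), seeded 10,000 per well; 24 h later GFP+ (HB9 promoter) motor neurons sorted from mouse embryoid bodies added at 10,000 per well together with compound. Imaged up to 3 days; neurons with neurites >50 μm counted alive, normalized to healthy-control survival; at least 2 independent experiments.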

[2] = Aqueous solubility of compound; type: physicochemical; details: buffer
[3] = biological target: Ephrin type-A receptor 2 (Homo sapiens, UniProt P29317); assay: Binding affinity to N-terminal His tagged EphA2 LBD (27 to 200 residues) (unknown origin) expressed in Origami (DE3) cells by isothermal titration calorimetry
Sequence of Ephrin type-A receptor 2 (P29317 whole entry, the tested form may be a part): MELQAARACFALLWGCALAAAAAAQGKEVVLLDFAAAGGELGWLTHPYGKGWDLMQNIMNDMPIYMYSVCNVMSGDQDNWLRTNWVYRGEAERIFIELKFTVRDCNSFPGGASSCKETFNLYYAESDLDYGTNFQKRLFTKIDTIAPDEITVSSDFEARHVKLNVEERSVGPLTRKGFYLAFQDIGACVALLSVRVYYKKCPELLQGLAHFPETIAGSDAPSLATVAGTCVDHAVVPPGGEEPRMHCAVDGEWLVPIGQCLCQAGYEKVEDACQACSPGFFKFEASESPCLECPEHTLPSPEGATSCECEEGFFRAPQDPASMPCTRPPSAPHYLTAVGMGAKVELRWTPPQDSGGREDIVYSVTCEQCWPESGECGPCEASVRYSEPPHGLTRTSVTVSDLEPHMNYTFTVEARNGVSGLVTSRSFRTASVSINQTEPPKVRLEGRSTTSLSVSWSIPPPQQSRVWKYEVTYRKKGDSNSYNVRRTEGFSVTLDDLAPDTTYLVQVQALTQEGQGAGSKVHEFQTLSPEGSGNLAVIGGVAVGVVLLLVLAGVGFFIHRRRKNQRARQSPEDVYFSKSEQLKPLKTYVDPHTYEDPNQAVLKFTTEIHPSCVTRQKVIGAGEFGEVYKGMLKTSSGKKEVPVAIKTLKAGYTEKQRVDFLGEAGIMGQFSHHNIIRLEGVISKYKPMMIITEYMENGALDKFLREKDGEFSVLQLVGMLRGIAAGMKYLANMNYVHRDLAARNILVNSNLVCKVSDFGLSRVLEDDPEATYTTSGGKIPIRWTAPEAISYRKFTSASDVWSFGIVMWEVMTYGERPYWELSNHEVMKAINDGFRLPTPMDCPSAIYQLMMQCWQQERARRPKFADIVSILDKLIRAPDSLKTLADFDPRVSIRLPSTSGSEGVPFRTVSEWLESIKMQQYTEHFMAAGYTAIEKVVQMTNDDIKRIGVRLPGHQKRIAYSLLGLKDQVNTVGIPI

[4] = biological target: T1, Ephrin type-A receptor 4 (Homo sapiens, UniProt P54764); assay: Binding affinity to N-terminal His tagged EphA4 LBD (unknown origin) (29 to 209 residues) expressed in Rosetta-Gami B(DE3) cells by isothermal titration calorimetry
T1 sequence (P54764 whole entry, the tested form may be a part): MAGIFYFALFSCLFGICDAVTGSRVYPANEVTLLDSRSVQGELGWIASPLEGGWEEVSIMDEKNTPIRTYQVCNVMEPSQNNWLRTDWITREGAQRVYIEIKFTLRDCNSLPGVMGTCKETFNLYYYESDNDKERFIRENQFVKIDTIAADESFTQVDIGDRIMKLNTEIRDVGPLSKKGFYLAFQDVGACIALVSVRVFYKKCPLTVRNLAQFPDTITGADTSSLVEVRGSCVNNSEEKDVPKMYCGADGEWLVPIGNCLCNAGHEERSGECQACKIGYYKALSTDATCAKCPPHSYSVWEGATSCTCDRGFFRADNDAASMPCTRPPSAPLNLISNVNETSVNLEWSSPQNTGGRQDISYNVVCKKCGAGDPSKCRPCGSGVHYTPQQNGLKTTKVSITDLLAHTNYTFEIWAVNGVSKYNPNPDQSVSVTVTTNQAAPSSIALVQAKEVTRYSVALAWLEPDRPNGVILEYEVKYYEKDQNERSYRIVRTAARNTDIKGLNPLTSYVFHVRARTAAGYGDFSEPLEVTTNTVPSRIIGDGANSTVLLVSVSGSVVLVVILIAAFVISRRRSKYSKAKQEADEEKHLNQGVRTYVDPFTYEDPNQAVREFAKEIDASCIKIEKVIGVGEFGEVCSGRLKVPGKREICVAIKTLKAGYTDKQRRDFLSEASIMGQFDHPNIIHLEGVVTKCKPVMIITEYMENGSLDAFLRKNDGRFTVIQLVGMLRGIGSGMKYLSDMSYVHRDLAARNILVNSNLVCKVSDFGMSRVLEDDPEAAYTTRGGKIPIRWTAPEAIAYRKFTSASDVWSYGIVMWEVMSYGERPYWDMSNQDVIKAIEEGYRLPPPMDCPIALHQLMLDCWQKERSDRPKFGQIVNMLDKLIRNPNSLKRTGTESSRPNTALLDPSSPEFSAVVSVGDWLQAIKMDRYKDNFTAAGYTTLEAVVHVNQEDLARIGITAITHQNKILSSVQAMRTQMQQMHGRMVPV

[5] = biological target: T1, Ephrin type-A receptor 4; assay: Displacement of EphrinA5 from N-terminal His tagged EphA4 LBD (unknown origin) (29 to 209 residues) expressed in Rosetta-Gami B(DE3) cells by 2D-[13C-1H] HSQC NMR spectroscopy; type: cell-based; details: filed as agonist
[6] = system: Neuron; assay: Cytoprotective activity against patient derived induced astrocyte-mediated B6-Cg-Tg(Hlxb9-GFP)1Tmj/J (Hb9-GFP) mouse motor neuron death at 10 uM measured after 3 days by imaging method; type: functional, tissue-based; details: time 3.0 day; summary of the method: as §1
[7] = biological target: Ephrin type-A receptor 4 (Mus musculus) (UniProt Q03137); assay: Agonist activity at EphA4 in B6-Cg-Tg(Hlxb9-GFP)1Tmj/J (Hb9-GFP) mouse spinal cord motor neurons assessed as induction of growth cone collapse at 1 to 10 uM in presence of ephrin A1-Fc by rhodamine-coupled phalloidin dye based inverted fluorescent microscopic method; details: filed as agonist, dose 1-10 µM
Sequence of Ephrin type-A receptor 4 (Mus musculus) (Q03137 whole entry): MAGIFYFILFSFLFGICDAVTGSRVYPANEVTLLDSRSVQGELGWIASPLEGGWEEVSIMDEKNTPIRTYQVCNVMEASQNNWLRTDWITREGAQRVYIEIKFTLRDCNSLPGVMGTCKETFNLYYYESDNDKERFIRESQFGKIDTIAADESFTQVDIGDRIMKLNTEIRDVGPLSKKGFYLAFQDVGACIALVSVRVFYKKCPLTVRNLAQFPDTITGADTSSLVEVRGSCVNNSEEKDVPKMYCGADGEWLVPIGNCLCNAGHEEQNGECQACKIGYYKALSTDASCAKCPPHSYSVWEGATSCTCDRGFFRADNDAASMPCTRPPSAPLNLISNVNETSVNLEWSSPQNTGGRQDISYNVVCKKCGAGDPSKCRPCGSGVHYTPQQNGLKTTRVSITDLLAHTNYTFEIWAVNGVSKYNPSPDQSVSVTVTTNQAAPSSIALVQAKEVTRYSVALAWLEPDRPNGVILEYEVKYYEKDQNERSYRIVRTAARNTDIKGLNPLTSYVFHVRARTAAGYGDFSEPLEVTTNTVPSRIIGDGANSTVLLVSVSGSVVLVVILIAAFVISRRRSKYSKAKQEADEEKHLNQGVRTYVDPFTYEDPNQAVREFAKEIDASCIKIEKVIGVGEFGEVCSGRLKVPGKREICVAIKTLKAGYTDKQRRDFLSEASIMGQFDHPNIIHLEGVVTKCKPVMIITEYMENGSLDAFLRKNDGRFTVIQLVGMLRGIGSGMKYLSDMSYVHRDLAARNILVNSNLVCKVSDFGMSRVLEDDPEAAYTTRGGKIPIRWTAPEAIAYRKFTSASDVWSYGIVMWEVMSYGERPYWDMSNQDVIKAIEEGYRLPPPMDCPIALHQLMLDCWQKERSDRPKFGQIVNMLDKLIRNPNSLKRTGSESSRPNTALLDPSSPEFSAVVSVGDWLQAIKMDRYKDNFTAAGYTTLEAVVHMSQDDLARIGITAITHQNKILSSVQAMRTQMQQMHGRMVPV
Summary of the method: (§2)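 Primary Hb9-GFP mouse spinal cord motor neurons at 2 DIV treated as in receptor activation assay (30 min, 37°C), 1 or 10 μM, alone or with pre-clustered ephrinA1-Fc (2 μg/mL); 0.1% DMSO negative control. Fixed in 2% paraformaldehyde, F-actin stained with rhodamine-phalloidin, ChAT immunolabelled; 20× fluorescence imaging, percent collapsed growth cones, 100 images per group; SEM, n=4–6 coverslips.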

[8] = biological target: Ephrin type-A receptor 4 (Mus musculus) (UniProt Q03137); assay: Agonist activity at EphA4 in B6-Cg-Tg(Hlxb9-GFP)1Tmj/J (Hb9-GFP) mouse primary spinal cord motor neuron cells assessed as protein phosphorylation at […] residues at 1 to 10 uM incubated for 30 mins by Western blotting analysis; details: filed as agonist, dose 1-10 µM
Summary of the method: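 Hb9-GFP mouse motor neurons from P0–2 spinal cords (papain/DNase I dissociation, OptiPrep purification), plated on poly-D-lysine/laminin in Neurobasal/B27, then 5% horse serum plus CNTF; at 2 DIV treated 30 min at 37°C, 5% CO2/10% O2, at 1 or 10 μM; 0.1% DMSO, pre-clustered Fc and ephrinA1-Fc (2 μg/mL) controls. Lysates immunoprecipitated with anti-EphA4, blotted for phosphotyrosine, reprobed for EphA4; pEphA4/total EphA4 band density ratio; SEM, each experiment repeated 3 times.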

[9] = biological target: Ephrin type-A receptor 4 (Mus musculus) (UniProt Q03137); assay: Agonist activity at EphA4 in B6-Cg-Tg(Hlxb9-GFP)1Tmj/J (Hb9-GFP) mouse spinal cord motor neurons assessed as induction of growth cone collapse at 1 to 10 uM by rhodamine-coupled phalloidin dye based inverted fluorescent microscopic method; details: filed as agonist, dose 1-10 µM; summary of the method: as §2

solubility ([2]; read-out: solubility): 0.1 mM (≈ 0.0807 mg/mL) | Kd [3]: Not Active
SMILES: COc1ccc2[nH]cc(CCNC(=O)[C@H](Cc3ccncc3)NC(=O)[C@H](Cc3ccc(Cl)cc3)NC(=O)[C@H](Cc3c[nH]c4ccc(O)cc34)NC(=O)CCCN)c2c1
Activity [1]: Active

SMILES: COc1ccccc1-c1ccc(C[C@H](NC(=O)[C@H](Cc2c[nH]c3ccc(O)cc23)NC(=O)[C@H]2CCC[C@H](N)C2)C(=O)N[C@@H](CCCCNC(=N)N)C(=O)NCC(=O)Nc2ccc(N3CCOCC3)cc2)cc1 ({Cyclohexanoyl(1S,3S-3-NH2)}-[Trp(5-OH)][Phe(4-(2-MeO-Ph))][hArg]G-{NH(4-morpholinophenyl)})
solubility [2]: > 50 mM | pKd [4]: 6.97 | Kd [3]: Not Active

SMILES: N=C(N)NCCCC[C@H](NC(=O)[C@H](Cc1ccc(-c2ccccc2)cc1)NC(=O)[C@H](Cc1c[nH]c2ccc(O)cc12)NC(=O)[C@H]1CCC[C@H](N)C1)C(=O)NCC(=O)Nc1ccc(N2CCOCC2)cc1 ({Cyclohexanoyl(1S,3S-3-NH2)}-[Trp(5-OH)][Bip][hArg]G-{NH(4-morpholinophenyl)})
Activity [5]: Active | Activity [6]: Active | Activity [7]: Active | Activity [8]: Active | solubility [2]: > 50 mM | Activity [9]: Active | pKd [4]: 6.95

SMILES: N=C(N)NCCCC[C@H](NC(=O)[C@H](Cc1ccc(-c2ccccc2)cc1)NC(=O)[C@H](Cc1c[nH]c2ccc(O)cc12)NC(=O)[C@H]1CCC[C@H](N)C1)C(=O)NCC(=O)Nc1ccc(CN2CCOCC2)cc1 ({Cyclohexanoyl(1S,3S-3-NH2)}-[Trp(5-OH)][Bip][hArg]G-{NHPh(4-CH2-morpholino)})
solubility [2]: > 50 mM | pKd [4]: 6.84 | Kd [3]: Not Active

SMILES: COc1ccccc1-c1ccc(C[C@H](NC(=O)[C@H](Cc2c[nH]c3ccc(O)cc23)NC(=O)[C@H]2CCC[C@H](N)C2)C(=O)N[C@@H](CCCCNC(=N)N)C(=O)NCC(=O)Nc2ccc(CN3CCOCC3)cc2)cc1 ({Cyclohexanoyl(1S,3S-3-NH2)}-[Trp(5-OH)][Phe(4-(2-MeO-Ph))][hArg]G-{NHPh(4-CH2-morpholino)})
solubility [2]: > 50 mM | pKd [4]: 7.11 | Kd [3]: Not Active
